≈ marks a conversion by molar mass, not a printed value.
What was measured:
Staphylococcus aureus [1] = assay: (§1) Antimicrobial activity against Staphylococcus aureus Smith after 18 hrs by agar dilution method; format: functional
Summary of the method: (§2)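 Agar dilution on Mueller-Hinton medium, inoculum 10⁴ CFU/spot; MIC is the minimum inhibitory concentration against the named strain.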

Escherichia coli [2] = assay: Inhibition of Escherichia coli DNA gyrase A2B2 complex after 30 mins by supercoiling assay
Staphylococcus aureus [3] = assay: Antimicrobial activity against Staphylococcus aureus Smith infected in iv dosed septicaemia Swiss albino mouse model after 4 days; format: functional; conditions: 96 h
Summary of the method: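 Septicaemia model in mice infected with S. aureus Smith, compound given iv. In experiments with 0-1 survivors among 5-10 control mice, ED₅₀ (mg/kg) taken as lowest dose giving 3-5 survivors out of 5 infected mice.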

Staphylococcus aureus [4] = assay: Antimicrobial activity against multidrug-resistant Staphylococcus aureus after 18 hrs by agar dilution method; format: functional
Summary of the method: (§3)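 Agar dilution on Mueller-Hinton agar, inoculum 10⁴ CFU/spot, against panels of multiresistant clinical strains (S. aureus 11, E. faecalis 16, E. faecium 23). MIC_50/90 in μg/mL taken as the minimum concentration inhibiting at least 50% or 90% of the strains tested.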

Escherichia coli [5] = assay: Antimicrobial activity against Escherichia coli 25922 after 18 hrs by agar dilution method; format: functional; conditions: Escherichia coli, 25922, 18 h; summary of the method: as §2
Streptococcus pyogenes = assay: Antimicrobial activity against Streptococcus pyogenes b15 after 18 hrs by agar dilution method; format: functional; conditions: b15, 18 h; summary of the method: as §2
[6] = test system: Staphylococcus epidermidis; assay: Antimicrobial activity against Staphylococcus epidermidis 16/2 after 18 hrs by agar dilution method; format: functional; conditions: 16/2, 18 h; summary of the method: as §2
Enterococcus faecalis [7] = assay: Antimicrobial activity against Enterococcus faecalis 6 after 18 hrs by agar dilution method; conditions: Enterococcus faecalis, 6, 18 h
Staphylococcus aureus [8] = assay: Antimicrobial activity against Staphylococcus aureus ATCC 25923 after 18 hrs by agar dilution method; format: functional; conditions: ATCC 25923, 18 h; summary of the method: as §2
Staphylococcus aureus [9] = assay: as §1; format: functional; summary of the method: as §2; remark: listed apart in the source
[10] = test system: Stenotrophomonas maltophilia; assay: Antimicrobial activity against Xanthomonas maltophilia IAC 739 after 18 hrs by agar dilution method; format: functional; conditions: IAC 739, 18 h; summary of the method: as §2
Enterococcus faecium = assay: Antimicrobial activity against multidrug-resistant Enterococcus faecium after 18 hrs by agar dilution method; format: functional; summary of the method: as §3
Enterococcus faecalis [11] = assay: Antimicrobial activity against multidrug-resistant Enterococcus faecalis after 18 hrs by agar dilution method; format: functional; summary of the method: as §3

| MIC (Staphylococcus aureus [1]) [µg/mL] | MNEC (Escherichia coli [2]) [µg/mL] | Structure (SMILES) | ED50 (Staphylococcus aureus [3]) [mg/kg] | other results |
| --- | --- | --- | --- | --- |
| 8 (≈ 14.7 µM) | 0.05 | COCc1noc([C@@H]2CSCc3c(O)cc(OC)c(Br)c3C(=O)OCC(=O)NCC(=O)N2)n1 | – | – |
| 2 (≈ 3.78 µM) | 0.05 | COc1cc(O)c2c(c1Br)C(=O)OCC(=O)N(C)CC(=O)N[C@H](c1nc(C)no1)CSC2 | > 12.5 | – |
| 0.5 (≈ 0.917 µM) | 0.2 | COc1cc(O)c2c(c1Br)C(=O)O[C@H](C)C(=O)NCC(=S)N[C@H](c1nc(C)no1)CSC2 | > 12.5 | – |
| 1 | 0.05 | COc1cc(O)c2c(c1Br)C(=O)OCC(=O)NCC(=S)N[C@H](c1nc(CN)no1)CSC2.Cl | > 12 | – |
| 16 (≈ 29.4 µM) | 0.01 | COc1cc(O)c2c(c1Br)C(=O)OCCN(C(C)=O)CC(=O)N[C@H](c1nc(C)no1)CSC2 | – | – |
| 32 (≈ 60.2 µM) | 0.02 | COc1cc(O)c2c(c1Br)C(=O)OCC(=O)NCC(=O)N[C@H](c1nc(CO)no1)CSC2 | – | – |
| 0.5 | 0.02 | COc1cc(O)c2c(c1Br)C(=O)OCC(=O)NCC(=S)N[C@H](c1nc(CNC(C)C)no1)CSC2.Cl | 12 | MIC (Escherichia coli [5]): > 64 µg/mL; MIC (Streptococcus pyogenes): 0.25 µg/mL; MIC [6]: < 0.12 µg/mL; MIC (Enterococcus faecalis [7]): 0.25 µg/mL; MIC (Staphylococcus aureus [8]): 1 µg/mL; MIC (Staphylococcus aureus [9]): 0.5 µg/mL; MIC [10]: 16 µg/mL |
| 16 | 0.02 | COc1cc(O)c2c(c1Br)C(=O)OCC(=O)NCC(=O)N[C@H](c1nc(CNC(C)C)no1)CSC2.Cl | – | – |
| 2 (≈ 3.69 µM) | 0.02 | COc1cc(O)c2c(c1Br)C(=O)OCC(=O)NCC(=O)N[C@H](c1nc(C3CC3)no1)CSC2 | 6 | – |
| 2 (≈ 4.29 µM) | 0.005 | COc1cc(O)c2c(c1C)C(=O)OCC(=S)NCC(=O)N[C@H](c1nc(C)no1)CSC2 | > 25 | – |
| 1 (≈ 1.83 µM) | 0.2 | COc1cc(O)c2c(c1Br)C(=O)OCC(=S)NCC(=S)N[C@H](c1nc(C)no1)CSC2 | – | – |
| 32 | 0.1 | COc1cc(O)c2c(c1Br)C(=O)OCC(=O)NCC(=O)N[C@H](c1nc(CN)no1)CSC2.Cl | – | – |
| > 64 | 0.1 | COc1cc(O)c2c(c1Br)C(=O)OCCN(C(=O)[C@H](C)N)CC(=O)N[C@H](c1nc(C)no1)CSC2.Cl | – | – |
| 8 (≈ 17 µM) | 0.02 | COc1cc(O)c2c(c1Cl)C(=O)OCC(=O)NCC(=O)N[C@H](c1nc(C)no1)CSC2 | 25 | – |
| 0.5 (≈ 0.917 µM) | 0.05 | COc1cc(O)c2c(c1Br)C(=O)OCC(=O)N(C)CC(=S)N[C@H](c1nc(C)no1)CSC2 | – | – |
| 1 | 0.05 | COc1cc(O)c2c(c1Br)C(=O)OCCN(C)CC(=O)N[C@H](c1nc(C)no1)CSC2.Cl | > 25 | – |
| 64 (≈ 110 µM) | 0.1 | COc1cc(O)c2c(c1Br)C(=O)OCCN(S(C)(=O)=O)CC(=O)N[C@H](c1nc(C)no1)CSC2 | – | – |
| 1 | 0.01 | COc1cc(O)c2c(c1Br)C(=O)OCCNCC(=O)N[C@H](c1nc(C)no1)CSC2.Cl | 25 | – |
| 2 (≈ 3.78 µM) | 0.05 | COc1cc(O)c2c(c1Br)C(=O)O[C@H](C)C(=O)NCC(=O)N[C@H](c1nc(C)no1)CSC2 | > 12.5 | – |

The remaining lines, values behind:

| Structure (SMILES) | MIC (Staphylococcus aureus [1]) [µg/mL] | MNEC (Escherichia coli [2]) [µg/mL] | ED50 (Staphylococcus aureus [3]) [mg/kg] | other results |
| --- | --- | --- | --- | --- |
| COc1cc(O)c2c(c1Br)C(=O)OCCNCC(=S)N[C@H](c1nc(C)no1)CSC2.Cl | 0.5 | 0.1 | > 25 | – |
| COc1cc(O)c2c(c1Br)C(=O)OCCCCC(=S)N[C@H](c1nc(CN)no1)CSC2.Cl | 0.5 | 0.05 | 12.5 | – |
| COc1cc(O)c2c(c1C)C(=O)OC[C@@H](CO)CCC(=O)N[C@H](c1nc(C)no1)CSC2 | 64 (≈ 137 µM) | 0.1 | – | – |
| COc1cc(O)c2c(c1C)C(=O)O[C@H](CO)CCCC(=S)N[C@H](c1nc(CN)no1)CSC2 | 32 (≈ 64.4 µM) | 0.005 | – | – |
| COc1cc(O)c2c(c1Br)C(=O)O[C@H](c1ccccc1)C(=O)NCC(=S)N[C@H](c1nc(C)no1)CSC2 | 0.5 (≈ 0.823 µM) | 1 | > 25 | – |
| COc1cccc(OC)c1C(=O)N[C@@H]1C(=O)N2[C@@H]1SC(C)(C)[C@@H]2C(=O)O [METHICILLIN] | – | – | – | MIC50 (Staphylococcus aureus [4]): 256 µg/mL (≈ 673 µM); MIC90 (Staphylococcus aureus [4]): > 256 µg/mL |
| COc1cc(O)c2c(c1C)C(=O)OC[C@H](CO)CCC(=S)N[C@H](c1nc(C)no1)CSC2 | 0.5 (≈ 1.04 µM) | 0.002 | 12.5 | – |
| COc1cc(O)c2c(c1C)C(=O)OCC(=S)NCC(=S)N[C@H](c1nc(C)no1)CSC2 | 0.5 (≈ 1.04 µM) | 0.002 | – | – |
| CO[C@@H]1[C@@H](OC(N)=O)[C@@H](O)[C@H](Oc2ccc3c(O)c(NC(=O)c4ccc(O)c(CC=C(C)C)c4)c(=O)oc3c2C)OC1(C)C [NOVOBIOCIN] | – | – | 3 | MIC (Escherichia coli [5]): > 64 µg/mL; MIC (Streptococcus pyogenes): 1 µg/mL (≈ 1.63 µM); MIC [6]: 0.25 µg/mL (≈ 0.408 µM); MIC (Enterococcus faecalis [7]): 4 µg/mL (≈ 6.53 µM); MIC (Staphylococcus aureus [8]): 0.25 µg/mL (≈ 0.408 µM); MIC (Staphylococcus aureus [9]): 0.12 µg/mL (≈ 0.196 µM); MIC [10]: > 64 µg/mL |
| COC(=O)[C@@H]1CSCc2c(O)cc(OC)c(C)c2C(=O)OCCCC/C(S)=N/1 | – | 0.01 | – | – |
| COC(=O)[C@@H]1CSCc2c(O)cc(OC)c(C)c2C(=O)OCCOCC(=S)N1 | 2.37 (≈ 5.52 µM) | 0.1 | – | – |
| COc1cc(O)c2c(c1Br)C(=O)OCCN(C(=O)C1CC1)CC(=O)N[C@H](c1nc(C)no1)CSC2 | 8 (≈ 14 µM) | 0.1 | – | – |
| COc1cc(O)c2c(c1Br)C(=O)OCCN(C(=O)C(C)(C)C)CC(=O)N[C@H](c1nc(C)no1)CSC2 | 0.5 (≈ 0.854 µM) | 0.05 | > 12 | – |
| COc1cc(O)c2c(c1C)C(=O)OC[C@H](CO)CCC(=O)N[C@H](c1nc(C)no1)CSC2 | 8 (≈ 17.2 µM) | 0.005 | – | – |
| COc1cc(O)c2c(c1Br)C(=O)OCCN(C(=O)[C@@H](N)CC(C)C)CC(=O)N[C@H](c1nc(C)no1)CSC2.Cl | 16 | 0.1 | – | – |
| COc1cc(O)c2c(c1C)C(=O)OC[C@@H](CO)CCC(=S)N[C@H](c1nc(C)no1)CSC2 | 1 (≈ 2.08 µM) | 0.05 | > 25 | – |
| COc1cc(O)c2c(c1Br)C(=O)O[C@H](c1ccccc1)C(=O)NCC(=O)N[C@H](c1nc(C)no1)CSC2 | > 64 | 0.2 | – | – |
| COc1cc(O)c2c(c1C)C(=O)O[C@H](CO)CCCC(=S)N[C@H](c1nc(CO)no1)CSC2 | 10 (≈ 20.1 µM) | 0.01 | – | – |
| COc1cc(O)c2c(c1Cl)C(=O)OCCCCC(=O)N[C@H](c1nc(C)no1)CSC2 | 0.25 (≈ 0.548 µM) | 0.005 | > 25 | – |
| COc1cc(O)c2c(c1C)C(=O)OCCCCC(=S)N[C@H](c1nc(CO)no1)CSC2 | 0.25 (≈ 0.535 µM) | 0.001 | 25 | – |
| C[C@@H](O)[C@H]1C(=O)N2C(C(=O)O)=C(SCCNC=N)C[C@H]12 [IMIPENEM ANHYDROUS] | – | – | – | MIC50 (Enterococcus faecium): 64 µg/mL (≈ 214 µM); MIC90 (Enterococcus faecium): > 64 µg/mL; MIC50 (Staphylococcus aureus [4]): 32 µg/mL (≈ 107 µM); MIC90 (Staphylococcus aureus [4]): 64 µg/mL (≈ 214 µM); MIC50 (Enterococcus faecalis [11]): 2 µg/mL (≈ 6.68 µM); MIC90 (Enterococcus faecalis [11]): 2 µg/mL (≈ 6.68 µM) |
| COc1cc(O)c2c(c1Cl)C(=O)OCCCCC(=S)N[C@H](c1nc(C)no1)CSC2 | 0.25 (≈ 0.53 µM) | 0.002 | – | – |
